Only some compounds are listed: those with a hit (about 2.4% of all), similar ones and a draw of the others.
TCR CD3 inh: inhibitors of human TCR-CD3 interaction, primary screen, biochemical, fluorescence, TAMRA-labeled TCR probe. inhibition, % at 9.4 µM. 0.37% of 360,000 active. AID 651800, 2012;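 further: recombinant mutant TCR 2C K166C tagged with TAMRA read by polarization; 0% = receptor in buffer alone and 100% = receptor with positive control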
Apaf1 inhib: inhibitors of human Apaf-1 apoptosome, primary screen, biochemical, DEVD-Rh110 fluorescence, uHTS; Apoptotic protease-activating factor 1 (Homo sapiens), O14727; reconstituted apoptosome caspase-3 activity; inhibition, % at 20 µM; 0.71% of 330,000 active; active means inhibition of at least 40% at 20 µM;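 further: plate controls were DMSO wells for no effect and DEVD-CHO caspase inhibitor wells for full effect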
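System: Apoptosome proteins | Medium: Hepes pH 7.5 with detergent and BSA | Also added: Cytochrome c trigger plus (Z-DEVD)2-Rh110 caspase-3 substrate | Incubation: 30 min compound preincubation, 50 min activation, room temperature | Detection: Rhodamine 110 fluorescence at Ex 480/Em 540 nm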
GSTO1 inh: inhibitors of recombinant GSTO1, primary screen, counter-screen for RBBP9 inhibitor project, biochemical, fluorescence polarization; activity-based probe fluorescence polarization; inhibition, % at 5.96 µM; 1.1% of 300,000 active; AID 1974, 2009;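 active means inhibition above the campaign mean inhibition plus 3 SD, cut at about 35% in these data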;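 further: 0% = GSTO1-1 with DMSO and 100% = wells lacking GSTO1-1 enzyme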
SIAE primary: human SIAE inhibitors, primary screen, biochemical, fluorescence polarization, FP-Rh probe, 1536-well HTS | Sialate O-acetylesterase (Homo sapiens), Q9HAT2 | SIAE FP-Rh probe binding | inhibition, % at 9.66 µM | 0.69% of 370,000 active | AID 1053197, 2014;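 active means inhibition above a cutoff: mean of compounds within the control limits plus 3 SD of those, cut at about 17% in these data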;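 further: 0% = plate median of compound wells and 100% = probe without SIAE protein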
PAD4 inh: human PAD4 inhibitors, primary screen, biochemical, fluorescence polarization, 1536-well format; Protein-arginine deiminase type-4 (Homo sapiens), Q9UM07; recombinant PAD4, RCA probe fluorescence polarization; 0.41% of 330,000 active; inhibition, % at 6.36 µM;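 active means percent inhibition above a cutoff equal to the mean of all tested compounds plus 3 SD, cut at about 15% in these data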;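 further: 0% = PAD4 with RCA probe and DMSO and 100% = probe without PAD4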
TDP2 absorb: human TDP2 enzyme inhibitors, primary screen, biochemical, epi absorbance, recombinant enzyme; T5PNP hydrolysis, p-nitrophenol absorbance 415 nm; Tyrosyl-DNA phosphodiesterase 2 (Homo sapiens), O95551; inhibition, % at 12.8 µM; 0.34% of 370,000 active;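 active means inhibition above the mean of all tested compounds plus 3 SD, set per campaign, cut at about 25% in these data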;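 further: 0% = DMSO with enzyme and 100% = buffer with substrate but no TDP2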
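test system = human TDP2 enzyme | input = TDP2 enzyme at 120 nM final | medium = 50 mM Tris-HCl pH 7.5 with Mg2+, KCl, DTT, BSA | also added = T5PNP substrate, 5 mM | times = 2 h at 37 °C | technique = epi absorbance | benchmarks = high control without enzyme, low control DMSO plus TDP2 | replication = each compound tested once, singlicate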
GSTO1 confirm: GSTO1 inhibitor hit confirmation, counter-screen for RBBP9 inhibitor project, biochemical, fluorescence polarization, triplicate | shares compounds with GSTO1 inh | recombinant GSTO1, probe fluorescence polarization | inhibition, % at 5.96 µM | 54% of 2,400 active;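 active means inhibition above the primary screen's cutoff, its mean inhibition plus 3 SD, cut at about 35% in these data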;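 further: loss of polarization as inhibitors block binding of rhodamine sulfonate ester activity probe; 0% = GSTO1 with DMSO and 100% = wells lacking GSTO1 enzyme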
PAD4 confirm: human PAD4 inhibitors, confirmation, biochemical, fluorescence polarization. shares compounds with PAD4 inh. recombinant PAD4, RCA probe fluorescence polarization. inhibition, % at 6.36 µM. 28% of 1,200 active;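 active means mean inhibition across replicates above the hit cutoff set by the earlier primary screen, cut at about 15% in these data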;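 further: inhibitors block active-site labeling by the probe so polarization falls; 0% = PAD4 with probe and DMSO and 100% = probe without PAD4 enzyme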
Apaf-1 inh conf: Apaf-1 inhibitors, single-dose retest, confirmation, biochemical, fluorescence, DEVD-Rh110, 20 µM; shares compounds with Apaf1 inhib; reconstituted apoptosome, caspase-3 DEVD-Rh110 fluorescence; inhibition, % at 20 µM; 25% of 1,800 active; AID 504614, 2011;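 active means mean inhibition of at least 40% at 20 µM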;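 further: plate controls were DMSO wells for no effect and DEVD-CHO caspase inhibitor control wells for full effect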
Rh110 interf inh: Rh110 fluorescence interference by putative Apaf-1 inhibitors, confirmation, artefact control for Apaf-1 inhibitor project, biochemical, 20 µM | shares compounds with Apaf1 inhib | activation (fluorescence interference), % at 20 µM | 1,800 tested, under 10 active | quenched caspase reaction;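 active means signal rise of 40% or more at 20 µM, treated as a fluorescence artifact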
Apaf1 inh interf: fluorescence interference of Apaf-1 inhibitor hits, dose response, artefact control for Apaf-1 inhibitor project | shares compounds with Apaf1 inhib | fluorescence interference counterscreen, Apaf-1 assay format | IC50, µM | 460 tested, under 10 active; call rule not given here
BSA probe FL: compounds interfering with TAMRA-BSA probe, counter-screen for TCR-CD3 interaction inhibitor project, biochemical, fluorescence, TAMRA-labeled BSA; shares compounds with TCR CD3 inh; TAMRA-labeled BSA probe fluorescence counterscreen; inhibition, % at 9.4 µM; 10% of 1,200 active; in the data active means inhibition above about 23%;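 further: 0% = buffer low control and 100% = reference high control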
TCR-CD3 conf: TCR-CD3 interaction inhibitors, retest, confirmation, biochemical, fluorescence, TAMRA-labeled TCR probe; shares compounds with TCR CD3 inh; TAMRA-labeled TCR probe fluorescence binding assay; inhibition, % at 9.4 µM; 48% of 1,200 active; AID 652036, 2013
TDP2 inh conf: human TDP2 enzyme inhibitors, retest, confirmation, biochemical, epi absorbance, recombinant enzyme; AID 743263, 2014; shares compounds with TDP2 absorb; 22% of 1,100 active; inhibition, % at 12.8 µM; absorbance read-out; in the data active means inhibition above about 25%;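 further: 0% = vehicle with enzyme and 100% = no enzyme buffer only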
An asterisk follows results filed as active. Unless noted, no stated cut-off is given here; in the data, active means inhibition above about 19%; inactive means the rest.

`CN(C(=S)Nc1cccnc1)c1ccc(O)cc1` gave TCR CD3 inh 15, GSTO1 inh 83*, SIAE primary 12, PAD4 inh 31*, TDP2 absorb 30*, GSTO1 confirm 5, PAD4 confirm 0 and TDP2 inh conf 10.
Screening CC(C)(C)c1ccc(/C=N/NC(=S)NC2CCCCC2)cc1 returned TCR CD3 inh 0, Apaf1 inhib 19, GSTO1 inh -1, SIAE primary -4, PAD4 inh -3 and TDP2 absorb -5.
For CCCCN1C(=N)N([C@@H](C)CN2CCC[C@H]2CN2C(N)=NC[C@H]2CC(C)C)C[C@H]1Cc1ccccc1 the results were TCR CD3 inh 5, Apaf1 inhib 18, SIAE primary 8, PAD4 inh 4 and TDP2 absorb -17.
O=S(=O)(Nc1ccc(O)c2ccccc12)c1cccs1 was read as TCR CD3 inh 4, Apaf1 inhib 52*, GSTO1 inh 64*, SIAE primary 5, PAD4 inh 21*, TDP2 absorb 50*, GSTO1 confirm 16, PAD4 confirm -5 and TDP2 inh conf 30*.
`COc1ccc(CCn2c(N)c(C(=O)NCc3ccco3)c3nc4ccccc4nc32)cc1OC` gave TCR CD3 inh 2, Apaf1 inhib 63*, GSTO1 inh 52*, SIAE primary -1, PAD4 inh -16, TDP2 absorb 25*, GSTO1 confirm 0, Apaf-1 inh conf 16, Rh110 interf inh 3 and TDP2 inh conf 26*.
For CN(C)c1cccc2c(S(=O)(=O)Nc3ccccn3)cccc12 the results were TCR CD3 inh 6, Apaf1 inhib 38, GSTO1 inh 45*, SIAE primary 9, PAD4 inh -9, TDP2 absorb 56*, GSTO1 confirm 7 and TDP2 inh conf 21.
O=C1C=C(O)c2cccc(O)c2C1=O was read as TCR CD3 inh 5, Apaf1 inhib 44*, GSTO1 inh 43*, SIAE primary 12, PAD4 inh 16*, TDP2 absorb 32*, GSTO1 confirm 40*, PAD4 confirm 4 and TDP2 inh conf 13.
For CC/C(=C/c1ccccc1)c1cccc2[nH]c3c(OC)cccc3c12 the results were TCR CD3 inh 1, GSTO1 inh 6, SIAE primary 3, PAD4 inh 1 and TDP2 absorb 0.
For CC(C)CCN1C(=O)CCC1(C)C(=O)NC1CCCCCC1 (stereo not drawn) the results were Apaf1 inhib -27, GSTO1 inh -2 and PAD4 inh 0.
`CCCc1nn(-c2ccccc2)c2c1C(c1cccs1)C(C#N)=C(N)O2` (stereo not drawn) gave TCR CD3 inh 4, Apaf1 inhib 23, GSTO1 inh 7, SIAE primary 9, PAD4 inh -7 and TDP2 absorb 14.
Screening CC(=O)c1ccc(NC2=C(N3CCOCC3)C(=O)c3ccccc3C2=O)cc1 returned TCR CD3 inh -11, Apaf1 inhib 80*, GSTO1 inh 39*, SIAE primary -2, PAD4 inh -18, TDP2 absorb 54*, GSTO1 confirm 8, Apaf-1 inh conf 46*, Rh110 interf inh 2, Apaf1 inh interf >100 and TDP2 inh conf 38*.
`Nc1ccc2c(c1)C(=O)C(=O)c1ccccc1-2` gave TCR CD3 inh -4, Apaf1 inhib 98*, GSTO1 inh 94*, SIAE primary 5, PAD4 inh 82*, TDP2 absorb 98*, GSTO1 confirm 94*, PAD4 confirm 73*, Apaf-1 inh conf 99*, Rh110 interf inh 2, Apaf1 inh interf >100 and TDP2 inh conf 87*.
`COC(=O)c1ccc(-c2ccc(C(c3c(C)[nH][nH]c3=O)c3c(C)[nH][nH]c3=O)o2)cc1` gave TCR CD3 inh 0, Apaf1 inhib 44*, GSTO1 inh 38*, SIAE primary 9, PAD4 inh -8, TDP2 absorb 26*, GSTO1 confirm 34, Apaf-1 inh conf 42*, Rh110 interf inh 0, Apaf1 inh interf >100 and TDP2 inh conf 25*.
COC(=O)c1ccccc1NC(=O)N1CCc2ccc(NC(=O)c3ccccn3)cc2C1 was read as TCR CD3 inh -4, Apaf1 inhib 31, GSTO1 inh -6, SIAE primary -5, PAD4 inh -1 and TDP2 absorb -7.
